Reference: ChEMBL document CHEMBL2439995, “Synthesis and Evaluation of Quinazolone Derivatives as a New Class of c-KIT G-Quadruplex Binding Ligands” (ACS Med Chem Lett, 2013)
The source made the active and inactive calls. No cut-off for these calls is given here.

Assays:
[1] = tested on: HGC-27; assay: Cytotoxicity against HGC27 cells assessed as cell viability after 48 hrs by MTT assay; format: functional, cell-based; conditions: Homo sapiens, HGC-27, 48 h
[2] = tested on: MCF7; assay: Binding affinity to c-KIT2 mutant G-quadruplex DNA isolated from human MCF7 cells at 2.5 uM after 48 hrs by dual luciferase reporter gene assay; format: cell-based
Outline: (§1)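 MCF-7 cells transiently transfected with a luciferase plasmid carrying the full-length wild-type c-KIT promoter or its mutant, plus pRL-TK. Cells treated 48 h with compound at 2.5 µM or a range of concentrations. Firefly signal normalized to pRL-TK, expressed relative to untreated cells (100%). Triplicates, three independent experiments, standard error.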

[3] = tested on: MCF7; assay: Binding affinity to full length wild type c-KIT2 G-quadruplex DNA isolated from human MCF7 cells at 2.5 uM after 48 hrs by dual luciferase reporter gene assay; format: cell-based; outline: as §1
[4] = tested on: MCF7; assay: Binding affinity to full length wild type c-KIT1 G-quadruplex DNA isolated from human MCF7 cells at 2.5 uM after 48 hrs by dual luciferase reporter gene assay; format: cell-based; outline: as §1
[5] = Binding affinity to duplex DNA (unknown origin) up to 20 uM by surface plasmon resonance method
Outline: (§2)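 SPR binding to immobilized c-KIT1 G-quadruplex or duplex DNA, ligand injected at various concentrations, up to 20 µM. KD obtained by global fitting of the kinetic data to a 1:1 Langmuir binding model.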

[6] = Binding affinity to biotinylated c-KIT1 G-quadruplex DNA (unknown origin) by surface plasmon resonance method; outline: as §2
[7] = Binding affinity to F10T duplex DNA (unknown origin) assessed as change in melting temperature at 5 uM by FRET assay
[8] = Binding affinity to F-c-KIT2-T G-quadruplex DNA (unknown origin) assessed as change in melting temperature at 5 uM by FRET assay
[9] = Binding affinity to F-c-KIT1-T G-quadruplex DNA (unknown origin) assessed as change in melting temperature at 5 uM by FRET assay
[10] = tested on: MCF7; assay: Binding affinity to c-KIT1 mutant G-quadruplex DNA isolated from human MCF7 cells at 2.5 uM after 48 hrs by dual luciferase reporter gene assay; format: cell-based; outline: as §1
[11] = tested on: HGC-27; assay: Downregulation of c-KIT mRNA expression in HGC27 cells after 24 hrs by RT-PCR analysis relative to control; format: functional, cell-based; conditions: Homo sapiens
Outline: (§3)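 HGC-27 gastric carcinoma cells treated 24 h at final 1.25, 2.5 or 5 µM. c-KIT mRNA quantified by RT-PCR against β-actin, relative to control.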

[12] = tested on: HGC-27; assay: Downregulation of c-KIT mRNA expression in HGC27 cells at 5 uM after 24 hrs by RT-PCR analysis relative to control; format: functional, Homo sapiens; outline: as §3
[13] = tested on: HGC-27; assay: Downregulation of c-KIT mRNA expression in HGC27 cells at 2.5 uM after 24 hrs by RT-PCR analysis relative to control; format: functional, Homo sapiens; outline: as §3
[14] = tested on: HGC-27; assay: Downregulation of c-KIT mRNA expression in HGC27 cells at 1.25 uM after 24 hrs by RT-PCR analysis relative to control; format: functional, Homo sapiens; outline: as §3
[15] = tested on: MCF7; assay: Binding affinity to c-KIT2 mutant G-quadruplex DNA isolated from human MCF7 cells at 5 uM after 48 hrs by dual luciferase reporter gene assay relative to control; format: cell-based; outline: as §1
[16] = tested on: MCF7; assay: Binding affinity to c-KIT1 mutant G-quadruplex DNA isolated from human MCF7 cells at 5 uM after 48 hrs by dual luciferase reporter gene assay relative to control; format: cell-based; outline: as §1
[17] = tested on: MCF7; assay: Binding affinity to full length wild type c-KIT2 G-quadruplex DNA isolated from human MCF7 cells at 5 uM after 48 hrs by dual luciferase reporter gene assay relative to control; format: cell-based; outline: as §1
[18] = tested on: MCF7; assay: Binding affinity to full length wild type c-KIT1 G-quadruplex DNA isolated from human MCF7 cells at 5 uM after 48 hrs by dual luciferase reporter gene assay relative to control; format: cell-based; outline: as §1
[19] = tested on: MCF7; assay: Binding affinity to full length wild type c-KIT2 G-quadruplex DNA isolated from human MCF7 cells after 48 hrs by dual luciferase reporter gene assay; format: cell-based; outline: as §1
[20] = tested on: MCF7; assay: Binding affinity to full length wild type c-KIT1 G-quadruplex DNA isolated from human MCF7 cells after 48 hrs by dual luciferase reporter gene assay; format: cell-based; outline: as §1
[21] = Binding affinity to c-KIT2 G-quadruplex DNA (unknown origin) at 25 uM by CD spectrophotometric analysis
Outline: (§4)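 Circular dichroism spectra of 5 µM c-KIT1 or c-KIT2 oligonucleotide in 10 mM Tris–HCl, pH 7.2, 100 mM KCl, recorded with and without 25 µM ligand. Bands near 263 nm (positive) and 240 nm (negative) monitored.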

[22] = Binding affinity to c-KIT1 G-quadruplex DNA (unknown origin) at 25 uM by CD spectrophotometric analysis; outline: as §4

Compound	IC50 [1]	inhibition [2]	inhibition [3]	inhibition [4]	Activity [5]	Kd [6]	ΔTm [7]	ΔTm [8]	ΔTm [9]	inhibition [10]	also measured
Cc1ccc(NC(=O)c2ccc(CN3CCN(C)CC3)cc2)cc1Nc1nccc(-c2cccnc2)n1 [IMATINIB]	3.8 µM	–	–	–	–	–	–	–	–	–	–
CN1CCN(c2cc3nc(/C=C/c4ccc(NC(=O)CCN5CCCCC5)cc4)n(-c4ccccc4)c(=O)c3cc2F)CC1	8.2 µM	inactive	Active	Active	inactive	0.916 µM	0 °C	12.6 °C	10.7 °C	inactive	–
CN(C)CCNC(=O)c1ccc(/C=C/c2nc3cc(N4CCN(C)CC4)c(F)cc3c(=O)n2-c2ccccc2)cc1	21.2 µM	inactive	Active	Active	inactive	1.16 µM	0.5 °C	15.9 °C	15.1 °C	inactive	–
CCN(CC)CC(=O)Nc1ccc(/C=C/c2nc3cc(N4CCN(C)CC4)c(F)cc3c(=O)n2-c2ccccc2)cc1	18.4 µM	inactive	Active	Active	–	–	0 °C	7.8 °C	5.5 °C	inactive	–
CCN(CC)CCC(=O)Nc1ccc(/C=C/c2nc3cc(N4CCN(C)CC4)c(F)cc3c(=O)n2-c2ccccc2)cc1	6.8 µM	inactive	Active	Active	inactive	0.612 µM	0 °C	13.6 °C	11.1 °C	inactive	Activity [11]: Dose-dependent effect; Activity [12]: 52.5%; Activity [13]: 22.8%; Activity [14]: 4.9%; inhibition [15]: 22%; inhibition [16]: 22%; inhibition [17]: 45%; inhibition [18]: 45%; inhibition [19]: Dose-dependent effect; inhibition [20]: Dose-dependent effect; Activity [21]: Active; Activity [22]: Active
CN1CCN(c2cc3nc(/C=C/c4ccc(C(=O)NCCN5CCCC5)cc4)n(-c4ccccc4)c(=O)c3cc2F)CC1	17.2 µM	inactive	Active	Active	inactive	15.7 µM	0.4 °C	13.4 °C	12.3 °C	inactive	–
CN1CCN(c2cc3nc(/C=C/c4ccc(NC(=O)CN5CCCCC5)cc4)n(-c4ccccc4)c(=O)c3cc2F)CC1	1.3 µM	inactive	Active	Active	–	–	0.1 °C	7.5 °C	4.2 °C	inactive	–
CCN(CC)CCNC(=O)c1ccc(/C=C/c2nc3cc(N4CCN(C)CC4)c(F)cc3c(=O)n2-c2ccccc2)cc1	8.6 µM	inactive	Active	Active	inactive	1.37 µM	0.4 °C	14.3 °C	13.4 °C	inactive	Activity [11]: Dose-dependent effect; Activity [12]: 35.7%; Activity [13]: 10.4%; Activity [14]: 5.7%; inhibition [15]: 20%; inhibition [16]: 20%; inhibition [17]: 37%; inhibition [18]: 37%; inhibition [19]: Dose-dependent effect; inhibition [20]: Dose-dependent effect; Activity [21]: Active; Activity [22]: Active
CN1CCN(c2cc3nc(/C=C/c4ccc(C(=O)NCCCN5CCCC5)cc4)n(-c4ccccc4)c(=O)c3cc2F)CC1	12.3 µM	inactive	Active	Active	inactive	1.99 µM	0.4 °C	16.8 °C	15.9 °C	inactive	–
CN1CCN(c2cc3nc(/C=C/c4ccc(NC(=O)CCN5CCCC5)cc4)n(-c4ccccc4)c(=O)c3cc2F)CC1	13.4 µM	inactive	Active	Active	inactive	1.88 µM	0 °C	12.4 °C	11.3 °C	inactive	–
CN1CCN(c2cc3nc(/C=C/c4ccc(NC(=O)CN5CCCC5)cc4)n(-c4ccccc4)c(=O)c3cc2F)CC1	2.3 µM	inactive	Active	Active	inactive	0.784 µM	0 °C	9.4 °C	6.4 °C	inactive	–
